Calls of active or inactive are those of the source. No cut-off for these calls is given here.

The source of these data is ChEMBL document CHEMBL1139283, “Synthesis and biological activity of 1,4-dihydrobenzothiopyrano[4,3-c]pyrazole derivatives, novel pro-apoptotic mitochondrial targeted agents” (Bioorg Med Chem, 2009).

The subject of experiment [1] is HeLa. Briefly: Cytotoxicity against human HeLa cells after 72 hrs by trypan blue assay. Type of experiment: functional, cell-based. In short, it runs like this: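 HeLa cells kept in Ham's F-12 with 10% heat-inactivated FCS plus antibiotics, 37 °C, 5% CO2. 4×10^4 cells/well seeded, 24 h, medium renewed, then a range of concentrations added for 72 h. Viability by trypan blue; IC50 is the concentration giving 50% fewer cells than control.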

For the next experiment, the system named is HL-60. Description: Cytotoxicity against human HL60 cells after 72 hrs by trypan blue assay. It counts as functional, cell-based. The conditions noted are these: HL-60, 72 h. Put shortly: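 HL-60 cells kept in RPMI 1640 with 15% heat-inactivated FCS plus antibiotics, 37 °C, 5% CO2. 4×10^4 cells/well seeded, 24 h, then a range of concentrations added to complete medium for 72 h. Cell number counted by trypan blue; IC50 is the concentration giving 50% fewer cells than control cultures.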

The next experiment concerns Salmonidae. Description: Binding affinity to Salmon testes DNA assessed as drug-DNA complex formation by linear flow dichroism method. Put shortly: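 Salmon testes DNA at 1.6×10^-3 M in ETN buffer (10 mM Tris, 10 mM NaCl, 1 mM EDTA, pH 7). DNA concentration set from extinction coefficient 6600 M(p)-1 cm-1 at 260 nm. Linear dichroism spectra recorded at 25 °C at [drug]/[DNA] = 0.00 and 0.08.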

The species entered for experiment [2] is Rattus norvegicus. Description: Increase in hydrogen peroxide production in rat liver mitochondria assessed per mg of protein at 50 uM. Type of experiment: functional. In short, it runs like this: (§1)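 Rat liver mitochondria, 1 mg protein/mL, 20 °C, standard succinate/rotenone medium pH 7.4 with 30 μM Ca2+ unless omitted. Agent 50 μM. H2O2 measured fluorometrically by the scopoletin method, expressed per mg protein; mean ± SD of four independent experiments.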

Experiment [3] relates to HeLa. Briefly: Induction of apoptosis in human HeLa cells assessed as non apoptotic cell count at 50 uM using Annexin-V-FITC PI stain by flow cytometry. It counts as functional. Put shortly:
(§2)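 Near-confluent HeLa cells exposed to 50 μM agent for 0, 24 or 48 h at 37 °C. About 5×10^5 cells in binding buffer (10 mM Hepes pH 7.5, 140 mM NaCl, 2.5 mM CaCl2) stained with 1 μg/ml Annexin V-FITC and 1 μg/ml PI, 10 min at room temperature in the dark. Flow cytometry; mean of three independent experiments.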

For experiment [4], the species on record is Rattus norvegicus. Description: Induction of cytochrome c release in rat liver mitochondria at 50 uM by Western blotting in presence of cyclosporin A. Type of experiment: functional. In short, it runs like this:
(§3)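 Rat liver mitochondria (1 mg protein/mL) incubated 15 min at 20 °C in standard medium with 30 μM Ca2+ unless omitted. Agent 50 μM, CsA 1 μM. Supernatant after 13,000 g, 10 min, 4 °C, concentrated and run on SDS-PAGE (15% for cyt c, 10% for AIF). Western blot with anti-cyt c and anti-AIF antibodies.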

The subject of experiment [5] is HeLa. Description: Induction of apoptosis in human HeLa cells assessed as dead cell count at 50 uM using Annexin-V-FITC PI stain by flow cytometry. It counts as functional.
The species entered for experiment [6] is Rattus norvegicus. Description: Effect on mitochondrial swelling in rat liver mitochondria assessed as complete collapse of electrical membrane potential at 50 uM. Type of experiment: functional.
Experiment [7] relates to HeLa. Description: Induction of DNA fragmentation in human HeLa cells at 100 uM after 24 hrs. It counts as functional, cell-based. Put shortly:
(§4)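 HeLa cells (5×10^5) grown 24 h at 37 °C, optionally pretreated 30 min at 37 °C with 5 μM CsA. Medium renewed, agent added at 100 μM for 24 h. Extracted DNA in TE buffer run on 0.8% agarose gel in TBE, pH 8.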

The species entered for experiment [8] is Rattus norvegicus. Briefly: Induction of apoptosis inducing factor release in rat liver mitochondria at 50 uM by Western blotting in presence of cyclosporin A. It counts as functional. In short, it runs like this:
as §3

Experiment [9] deals with HeLa. Briefly: Induction of apoptosis in human HeLa cells assessed as dead cell count at 50 uM treated for 24 hrs before Annexin-V-FITC PI staining by flow cytometry. Type of experiment: functional.
For experiment [10], the species on record is Rattus norvegicus. Description: Decrease in mitochondrial sulfydryl groups in rat liver mitochondria at 50 uM. It counts as functional. Also noted: scale not given: the % may be the effect or the level left. Put shortly: (§5)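 Rat liver mitochondria (1 mg protein/mL) at 20 °C in 250 mM sucrose, 10 mM Hepes pH 7.4, 5 mM succinate, 1.25 μM rotenone with 30 μM Ca2+ unless omitted. Agent 50 μM; DTE 2 mM where present. Protein thiol oxidation measured; mean ± SD of four independent experiments.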

The species named for experiment [11] is Rattus norvegicus. Briefly: Effect on mitochondrial swelling in rat liver mitochondria assessed as complete collapse of electrical membrane potential at 50 uM in presence of bongkrekic acid. It counts as functional.
Experiment [12] concerns HeLa. Description: Induction of apoptosis in human HeLa cells assessed as early stage apoptotic cell count at 50 uM using Annexin-V-FITC PI stain by flow cytometry. It counts as functional. In short, it runs like this:
as §2

The species entered for experiment [13] is Rattus norvegicus. Description: Effect on mitochondrial swelling in rat liver mitochondria assessed as complete collapse of electrical membrane potential at 50 uM in presence of Ca2+. Type of experiment: functional.
The species entered for experiment [14] is Rattus norvegicus. Briefly: Induction of apoptosis inducing factor release in rat liver mitochondria at 50 uM by Western blotting in presence of Ca2+. Type of experiment: functional. Put shortly: as §3
The species named for experiment [15] is Rattus norvegicus. Description: Effect on mitochondrial swelling in rat liver mitochondria assessed as complete collapse of electrical membrane potential at 50 uM in presence of cyclosporin A. It counts as functional.
The subject of experiment [16] is HeLa. Briefly: Induction of apoptosis in human HeLa cells assessed as late stage apoptotic cell count at 50 uM treated for 24 hrs before Annexin-V-FITC PI staining by flow cytometry. Type of experiment: functional. Put shortly:
as §2

The species named for experiment [17] is Rattus norvegicus. Briefly: Increase in hydrogen peroxide production in rat liver mitochondria assessed per mg of protein at 50 uM in presence of CA2+. Type of experiment: functional. In short, it runs like this: as §1
Experiment [18] has as its system HeLa. Briefly: Induction of apoptosis in human HeLa cells assessed as late stage apoptotic cell count at 50 uM using Annexin-V-FITC PI stain by flow cytometry. Type of experiment: functional. Put shortly:
as §2

For experiment [19], the system named is HeLa. Description: Induction of DNA fragmentation in human HeLa cells at 100 uM after 24 hrs in presence of cyclosporin A. Type of experiment: functional, cell-based. In short, it runs like this: as §4
The species named for experiment [20] is Rattus norvegicus. Description: Induction of cytochrome c release in rat liver mitochondria at 50 uM by Western blotting in presence of Ca2+. It counts as functional. In short, it runs like this:
as §3

Experiment [21] concerns HeLa. Briefly: Induction of apoptosis in human HeLa cells assessed as dead cell count at 50 uM treated for 48 hrs before Annexin-V-FITC PI staining by flow cytometry. It counts as functional.
The subject of experiment [22] is HeLa. Description: Induction of apoptosis in human HeLa cells assessed as early stage apoptotic cell count at 50 uM treated for 48 hrs before Annexin-V-FITC PI staining by flow cytometry. It counts as functional. In short, it runs like this: as §2
The species entered for experiment [23] is Rattus norvegicus. Description: Effect on mitochondrial swelling in rat liver mitochondria assessed as complete collapse of electrical membrane potential at 50 uM in presence of N-ethylmaleimide. It counts as functional.
Experiment [24] concerns HeLa. Description: Induction of apoptosis in human HeLa cells assessed as early stage apoptotic cell count at 50 uM treated for 24 hrs before Annexin-V-FITC PI staining by flow cytometry. Type of experiment: functional. In short, it runs like this:
as §2

The test system of experiment [25] is HeLa. Briefly: Induction of apoptosis in human HeLa cells assessed as non apoptotic cell count at 50 uM treated for 24 hrs before Annexin-V-FITC PI staining by flow cytometry. It counts as functional. Put shortly: as §2
For experiment [26], the system named is HeLa. Description: Induction of apoptosis in human HeLa cells assessed as late stage apoptotic cell count at 50 uM treated for 48 hrs before Annexin-V-FITC PI staining by flow cytometry. Type of experiment: functional. Put shortly: as §2
For experiment [27], the species on record is Rattus norvegicus. Description: Decrease in mitochondrial sulfydryl groups in rat liver mitochondria at 50 uM in presence of DTE. It counts as functional. In short, it runs like this:
as §5

Experiment [28] has as its system HeLa. Briefly: Induction of mitochondrial membrane depolarization in human HeLa cells at 50 uM after 24 hrs by FL2 staining. Type of experiment: functional. In short, it runs like this: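 Near-confluent HeLa cells given 50 μM agent in DMSO for 24 h at 37 °C; JC-1 added at […] final for the last 10 min. Positive control 20 μM H2O2 for 24 h. After cold PBS wash, flow cytometry with 488 nm excitation; monomers at 530 nm, aggregates (FL2) at 585/650 nm. At least 10,000 events; one of four experiments.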

In experiment [29] the test system is HeLa. Briefly: Cytotoxicity against human HeLa cells assessed as viable cells at 6 uM after 72 hrs by trypan blue assay in presence of cyclosporin A. Type of experiment: functional. The conditions noted are these: read-out: Activity. Put shortly:
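HeLa cells seeded, after 24 h pretreated 30 min with 2 μM CsA. Medium renewed, 6 μM agent added, 72 h. Viable cells counted by trypan blue and expressed as percent of control culture cell number.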

Experiment [30] is filed under the species Rattus norvegicus. Description: Decrease in mitochondrial sulfydryl groups in rat liver mitochondria at 50 uM in presence of Ca2+. Type of experiment: functional. Put shortly:
as §5

Experiment [31] deals with HeLa. Briefly: Induction of apoptosis in human HeLa cells assessed as non apoptotic cell count at 50 uM treated for 48 hrs before Annexin-V-FITC PI staining by flow cytometry. It counts as functional. Put shortly: as §2
The species named for experiment [32] is Rattus norvegicus. Briefly: Effect on mitochondrial swelling in rat liver mitochondria assessed as complete collapse of electrical membrane potential at 50 uM in presence of ADP. It counts as functional.

With `COc1ccc2c(c1)SCc1cn(-c3ccc(Cl)cc3)nc1-2`, the IC50 with HeLa [1] and in the experiment with HL-60 was above 20 µM throughout.
As for `COc1ccc2c(c1)SCc1cnn(-c3ccccc3)c1-2`, the results for the 50% inhibitory concentration (IC50) with HeLa [1] and in the experiment on HL-60 were 17.2 µM and 12.5 µM, respectively. In the experiment with Salmonidae, the result was inactive.
Take `COc1ccc(-n2ncc3c2-c2ccc(OC)cc2SC3)cc1`: the half-maximal inhibitory concentration (IC50) in the experiment with HeLa [1] came to 17.8 µM; in the experiment with HL-60, 6.6 µM. Also, in the experiment on Salmonidae, the outcome was inactive.
Consider `COc1ccc(-n2cc3c(n2)-c2ccc(OC)cc2SC3)cc1`, for which the IC50 in the experiment with HeLa [1] and in the experiment on HL-60 was above 20 µM in each case.
As to `COc1ccc2c(c1)SCc1cnn(-c3ccc(Cl)cc3)c1-2`, the Activity in the experiment listed under Rattus norvegicus [2] stood at 0.25 nmol; in the experiment on HeLa [3], 93.4%; in the experiment with HeLa [5], 0.6%; in the experiment with HeLa [9], 5.4%; in the experiment listed under Rattus norvegicus [10] it was 20%; in the experiment on HeLa [12], 4.8%. The Activity with HeLa [16] came out at 28.2%; in the experiment listed under Rattus norvegicus [17], 0.55 nmol; in the experiment on HeLa [18], 1.2%; in the experiment on HeLa [21], 11.6%; in the experiment with HeLa [22], 8.5%; in the experiment with HeLa [24], 19.7%. For the same molecule, the Activity with HeLa [25] stood at 46.7%; in the experiment with HeLa [26], 39%; in the experiment on HeLa [28] it was 39.4%; in the experiment listed under Rattus norvegicus [30], 2; in the experiment on HeLa [31], 40.9%. Moreover, the outcome in the experiment filed under Rattus norvegicus [4], in the experiment listed under Rattus norvegicus [6], in the experiment filed under Rattus norvegicus [8], in the experiment filed under Rattus norvegicus [11], in the experiment filed under Rattus norvegicus [15] and in the experiment with HeLa [19] was inactive. In addition, the outcome in the experiment filed under Rattus norvegicus [23], in the experiment with Salmonidae and in the experiment filed under Rattus norvegicus [32] was inactive. Moreover, the result with HeLa [7], in the experiment filed under Rattus norvegicus [13], in the experiment listed under Rattus norvegicus [14], in the experiment filed under Rattus norvegicus [20] and in the experiment listed under Rattus norvegicus [27] was Active. Also, the concentration for half-maximal inhibition (IC50) with HeLa [1] worked out at 6.7 µM; with HL-60, 3.8 µM. Also, the viability at 6 µM in the experiment on HeLa [29] came to 64%.
For the molecule `COc1ccc2c(c1)SCc1cn(-c3ccccc3)nc1-2`, the IC50 in the experiment with HeLa [1] and with HL-60 was above 20 µM in each case.
`COc1ccc2c(c1)SCc1cnc(-c3ccccc3)nc1-2`: half-maximal inhibition with HL-60 (IC50) was put at 7.15 µM.
On to `Clc1ccc(-n2ncc3c2-c2ccc(Cl)cc2SC3)cc1`, for which the IC50 with HeLa [1] and in the experiment on HL-60 was above 20 µM throughout.
Regarding `COc1ccc(-n2ncc3c2-c2ccc(Cl)cc2SC3)cc1`, the 50% inhibitory concentration (IC50) in the experiment on HeLa [1] and with HL-60 was above 20 µM in each case.
For the molecule `Clc1ccc2c(c1)SCc1cnn(-c3ccccc3)c1-2`, the IC50 in the experiment on HeLa [1] and with HL-60 was above 20 µM in each case.
`COc1ccc2c(c1)SCc1cn[nH]c1-2`: the IC50 in the experiment on HeLa [1] and with HL-60 was above 20 µM each time.
For `Clc1ccc2c(c1)SCc1cn[nH]c1-2`, the concentration for half-maximal inhibition (IC50) in the experiment with HeLa [1] and in the experiment on HL-60 was above 20 µM throughout.
